pIC50: −log10 of the molar value. Blank lines part the entries; values can stand above or below the compound they belong to.
What was measured:
[1] = target: T1, Polyunsaturated fatty acid lipoxygenase ALOX15 (Homo sapiens, UniProt P16050); test: Inhibition of 15-LO-mediated 15-HETE formation in LPS-stimulated human monocytes preincubated for 15 mins before arachidonic acid substrate addition measured after 30 mins by UPLC-MS/MS analysis; assay type: cell-based
T1 sequence (P16050 whole entry): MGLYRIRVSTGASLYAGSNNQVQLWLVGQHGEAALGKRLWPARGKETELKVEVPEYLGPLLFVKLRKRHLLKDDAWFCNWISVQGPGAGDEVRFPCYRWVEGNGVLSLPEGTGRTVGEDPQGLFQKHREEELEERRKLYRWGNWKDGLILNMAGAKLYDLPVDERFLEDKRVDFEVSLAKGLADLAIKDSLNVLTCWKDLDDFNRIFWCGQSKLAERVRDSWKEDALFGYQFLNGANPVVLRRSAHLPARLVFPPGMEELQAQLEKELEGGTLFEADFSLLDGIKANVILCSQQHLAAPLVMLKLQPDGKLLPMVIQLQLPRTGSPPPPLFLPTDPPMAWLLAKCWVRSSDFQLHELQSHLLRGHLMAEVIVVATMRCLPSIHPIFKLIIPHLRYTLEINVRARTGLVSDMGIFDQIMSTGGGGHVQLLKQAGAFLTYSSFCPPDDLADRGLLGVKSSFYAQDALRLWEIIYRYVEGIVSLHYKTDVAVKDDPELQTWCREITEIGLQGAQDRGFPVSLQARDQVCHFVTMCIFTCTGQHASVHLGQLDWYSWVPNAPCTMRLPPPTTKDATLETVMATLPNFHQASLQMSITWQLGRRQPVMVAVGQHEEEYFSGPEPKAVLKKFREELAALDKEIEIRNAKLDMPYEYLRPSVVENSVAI

Monocyte [2] = test: Inhibition of thromboxane B2 formation in LPS-stimulated human monocytes preincubated for 15 mins before arachidonic acid substrate addition measured after 30 mins by UPLC-MS/MS analysis; assay type: functional, cell-based
Outline: (§1)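 Fresh human monocytes (adherence-isolated, >85% CD14+; 5 × 10⁶/well) primed with LPS 1 μg/mL for 24 h. Washed, 15 min preincubation, then 2.5 μM A23187 plus 20 μM arachidonic acid for 30 min. Eicosanoids extracted and measured by UPLC-MS/MS, normalized to PGB1 as relative intensities. Two to three independent experiments.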

Monocyte [3] = test: Inhibition of 11-HETE formation in LPS-stimulated human monocytes preincubated for 15 mins before arachidonic acid substrate addition measured after 30 mins by UPLC-MS/MS analysis; assay type: functional, cell-based; outline: as §1
Mus musculus [4] = test: Antiinflammatory activity in zymosan-induced peritonitis CD1 mouse model assessed as suppression of MPO activity at 10 mg/kg, ip administered 30 mins before challenge measured 4 hrs post zymosan challenge relative to control; assay type: functional; conditions: route intraperitoneal
Outline: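 In male CD-1 mice (n = 5−11 per group), dose was given ip in 2% DMSO/saline 30 min before ip zymosan (2 mg/mL, 0.5 mL). Lavage 4 h later. Pelleted exudate cells disrupted; supernatant mixed with 0.167 mg/mL o-dianisidine and 0.0005% H2O2 in PBS, read kinetically by absorbance. U/mL from human neutrophil MPO calibration; % inhibition vs vehicle.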

Mus musculus [5] = test: Antiinflammatory activity in zymosan-induced peritonitis CD1 mouse model assessed as suppression of LTB4 level at 10 mg/kg, ip administered 30 mins before challenge measured 4 hrs post zymosan challenge relative to control
Mus musculus [6] = test: Antiinflammatory activity in zymosan-induced peritonitis CD1 mouse model assessed as suppression of LTC4 level at 10 mg/kg, ip administered 30 mins before challenge measured 30 mins post zymosan challenge relative to control; assay type: functional; conditions: route intraperitoneal
Outline: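 Male CD-1 mice (33−39 g, 8−9 weeks; n = 5−11 per group) dosed ip in 0.5 mL 0.9% saline with 2% DMSO 30 min before ip zymosan (0.5 mL of 2 mg/mL in saline). Killed by CO2 30 min after zymosan, peritoneum lavaged with 3 mL cold PBS pH 7.4. Cysteinyl-LTs in exudate supernatant by enzyme immunoassay; % inhibition vs vehicle.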

[7] = target: T2, Prostaglandin G/H synthase 2 (Homo sapiens, UniProt P35354); test: Inhibition of COX2-mediated PGD2 formation in LPS-stimulated human monocytes preincubated for 15 mins before arachidonic acid substrate addition measured after 30 mins by UPLC-MS/MS analysis; assay type: cell-based
T2 sequence (P35354 whole entry): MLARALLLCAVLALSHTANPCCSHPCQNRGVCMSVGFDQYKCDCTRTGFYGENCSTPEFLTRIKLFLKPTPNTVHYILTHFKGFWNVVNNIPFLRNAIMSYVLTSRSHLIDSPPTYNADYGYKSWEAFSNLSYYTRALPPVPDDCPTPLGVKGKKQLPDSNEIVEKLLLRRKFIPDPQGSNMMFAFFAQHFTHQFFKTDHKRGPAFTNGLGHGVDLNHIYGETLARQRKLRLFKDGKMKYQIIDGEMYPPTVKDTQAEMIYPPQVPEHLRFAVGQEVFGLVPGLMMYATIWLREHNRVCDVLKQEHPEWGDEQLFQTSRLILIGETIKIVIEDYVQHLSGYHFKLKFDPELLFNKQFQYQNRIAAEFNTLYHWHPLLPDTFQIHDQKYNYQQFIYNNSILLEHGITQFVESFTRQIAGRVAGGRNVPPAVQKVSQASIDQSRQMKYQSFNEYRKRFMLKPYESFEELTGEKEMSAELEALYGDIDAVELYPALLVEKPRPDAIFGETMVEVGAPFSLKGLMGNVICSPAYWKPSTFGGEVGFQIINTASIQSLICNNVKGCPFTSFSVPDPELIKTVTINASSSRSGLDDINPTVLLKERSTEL

[8] = target: Prostaglandin G/H synthase 1 (Homo sapiens, UniProt P23219); test: Inhibition of COX1-mediated […] in human platelets assessed as residual activity by measuring formation of 12-HHT from arachidonic acid preincubated at 10 uM for 5 mins measured after 5 mins by RP-HPLC analysis relative to control; values are per cent of control
Chain of Prostaglandin G/H synthase 1 (P23219 whole entry): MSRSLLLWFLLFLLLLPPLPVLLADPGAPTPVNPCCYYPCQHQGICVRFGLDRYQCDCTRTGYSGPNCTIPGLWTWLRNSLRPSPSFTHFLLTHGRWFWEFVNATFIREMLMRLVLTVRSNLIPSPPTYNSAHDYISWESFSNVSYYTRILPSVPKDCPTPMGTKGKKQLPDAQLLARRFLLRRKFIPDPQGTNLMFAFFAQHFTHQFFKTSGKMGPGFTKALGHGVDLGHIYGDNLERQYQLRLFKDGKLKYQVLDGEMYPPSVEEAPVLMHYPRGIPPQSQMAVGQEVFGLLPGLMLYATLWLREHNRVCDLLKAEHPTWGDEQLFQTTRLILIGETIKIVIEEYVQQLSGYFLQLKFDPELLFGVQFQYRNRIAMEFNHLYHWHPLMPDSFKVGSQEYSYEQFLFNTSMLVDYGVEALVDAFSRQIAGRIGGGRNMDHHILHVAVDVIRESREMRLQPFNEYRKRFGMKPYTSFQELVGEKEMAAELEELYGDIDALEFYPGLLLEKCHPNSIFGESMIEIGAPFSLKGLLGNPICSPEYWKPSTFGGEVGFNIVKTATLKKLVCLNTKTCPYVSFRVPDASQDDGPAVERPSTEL

pIC50 [1]: 5.92
pIC50 (Monocyte [2]): 5.92
pIC50 (Monocyte [3]): 5.92
Compound: COc1cc(/C=C/C(=O)CC(=O)/C=C/c2ccc(O)c(OC)c2)ccc1O [CURCUMIN]

pIC50 [7]: < 5.00
Compound: COc1cc(/C=C/c2cc(/C=C/c3cc(CC=C(C)C)c(O)c(OC)c3)[nH]n2)cc(CC=C(C)C)c1O
inhibition in vivo at 10 mg/kg (Mus musculus [4]): 39%
inhibition in vivo at 10 mg/kg (Mus musculus [5]): 61%
inhibition in vivo at 10 mg/kg (Mus musculus [6]): 92%

residual activity [8]: 82.3%
Compound: COc1cc(/C=C/c2cc(/C=C/c3ccc(O)c(OC)c3)[nH]n2)ccc1O [CURCUMIN PYRAZOLE]

Reference: ChEMBL document CHEMBL3286393 (J Med Chem, 2014)
